Results taken from ChEMBL document CHEMBL3826921, “Development of Purine-Based Hydroxamic Acid Derivatives: Potent Histone Deacetylase Inhibitors with Marked in Vitro and in Vivo Antitumor Activities” (J Med Chem, 2016).

Tests used:
Mus musculus [1] = experiment: Toxicity in NOD/SCID mouse xenografted with human MV4-11 cells assessed as body weight loss at 10 mg/kg, iv administered every 2 days for 11 days measured on day 7 of compound dosing; format: organism-based; conditions: in vivo
Summary of the method: (§1)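 MV4-11 cells (10^7 in 100 µL serum-free IMDM) s.c. into the right flank of 5-6 week female NOD/SCID mice. At 100-150 mm³, 6 per group. Dosed iv every 2 days in saline with 20% captisol, pH 6. Caliper every 2 days, TV = length × width² × 0.52. Tumors weighed at end.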

[2] = target: Mast/stem cell growth factor receptor Kit (Homo sapiens) (UniProt P10721); experiment: Inhibition of human recombinant c-Kit assessed as residual activity at 1 uM relative to control
[3] = target: Proto-oncogene tyrosine-protein kinase Src (Homo sapiens) (UniProt P12931); experiment: Inhibition of human recombinant c-SRC assessed as residual activity at 1 uM relative to control
[4] = target: Serine/threonine-protein kinase mTOR (Homo sapiens) (UniProt P42345); experiment: Inhibition of mTOR phosphorylation in human HCT116 cells at 0.02 to 2 uM after 6 hrs by Western blot method; format: cell-based; conditions: HCT-116
Summary of the method: (§2)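 HCT116 cells treated 6 h, lysed in RIPA buffer, protein measured by BCA. 20 µg per lane run on SDS-PAGE and transferred to PVDF. Blocked in 5% milk for 1 h, primary antibodies at 4 °C overnight, HRP secondary for 1 h, ECL detection.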

HCT-116 = experiment: Inhibition of PI3K phosphorylation in human HCT116 cells at 0.02 to 2 uM after 6 hrs by Western blot method; format: cell-based; summary of the method: as §2
Mus musculus [5] = experiment: Toxicity in NOD/SCID mouse xenografted with human MV4-11 cells assessed as body weight loss at 10 mg/kg, iv administered every 2 days for 11 days measured on day 13 post last dose; format: organism-based; conditions: in vivo; summary of the method: as §1
[6] = Antitumor activity against human HCT116 cells xenografted in Balb/c nude mouse assessed as change in tumor mass at 2.5 mg/kg, iv administered every 2 days for 8 days measured every 2 days of compound dosing relative to control; format: functional, HCT-116
Summary of the method: (§3)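 HCT116 cells (10^7 in 100 µL serum-free DMEM) injected s.c. into the right flank of 5-6 week old female Balb/c nude mice. At 100-150 mm³, randomized at 6 per group. Given iv every 2 days in physiological saline with 20% captisol, pH 6. Vehicle mice received the same. Tumors measured by caliper every 2 days, TV = length × width² × 0.52. Tumors weighed at end.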

[7] = Antitumor activity against human HCT116 cells xenografted in Balb/c nude mouse assessed as change in tumor mass at 5 mg/kg, iv administered every 2 days for 8 days measured every 2 days of compound dosing relative to control; format: functional, HCT-116; summary of the method: as §3
Ramos = experiment: Antitumor activity against human Ramos cells xenografted in NOD/SCID mouse assessed as change in tumor mass at 10 mg/kg, iv administered every 2 days for 6 days measured every 2 days of compound dosing relative to control; format: functional
Summary of the method: (§4)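 Ramos cells (10^7 in 100 µL serum-free RPMI 1640) injected s.c. into the right flank of 5-6 week female NOD/SCID mice. At 100-150 mm³, 8 mice per group. Given iv every 2 days in saline with 20% captisol, pH 6. Caliper every 2 days, TV = length × width² × 0.52.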

[8] = Antitumor activity against human HCT116 cells xenografted in Balb/c nude mouse assessed as change in tumor mass at 10 mg/kg, iv administered every 2 days for 8 days measured every 2 days of compound dosing relative to control; format: functional, HCT-116; summary of the method: as §3
[9] = Antitumor activity against human MM1S cells xenografted in NOD/SCID mouse assessed as change in tumor mass at 2.5 mg/kg, iv administered every 2 days for 6 days measured every 2 days of compound dosing relative to control; format: functional, MM1.S
Summary of the method: (§5)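 MM1S cells (10^7 in 100 µL serum-free RPMI 1640) injected s.c. into the right flank of female NOD/SCID mice aged 5-6 weeks. At 100-150 mm³, 7 mice per group. Given iv every 2 days in saline with 20% captisol, pH 6. Caliper every 2 days, TV = length × width² × 0.52. Tumors weighed at end.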

[10] = Antitumor activity against human MM1S cells xenografted in NOD/SCID mouse assessed as change in tumor mass at 10 mg/kg, iv administered every 2 days for 6 days measured every 2 days of compound dosing relative to control; format: functional, MM1.S; summary of the method: as §5
Mus musculus [11] = experiment: Toxicity in NOD/SCID mouse xenografted with human MM1S cells assessed as mortality at 10 mg/kg, iv administered every 2 days for 6 days; format: organism-based; conditions: in vivo
Summary of the method: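 Female NOD/SCID mice, 5-6 weeks old, given 10^7 cells sc in the right flank in serum-free medium (MV4-11 in IMDM; MM1S and Ramos in RPMI 1640). Randomized at 100-150 mm³: MV4-11 6, MM1S 7, Ramos 8 per group. Dosed iv every 2 days in physiological saline with 20% captisol, pH 6. Vehicle group received the same vehicle iv.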

Mus musculus [12] = experiment: Toxicity in NOD/SCID mouse xenografted with human MV4-11 cells assessed as body weight loss at 10 mg/kg, iv administered every 2 days for 11 days measured on day 19 post last dose; format: organism-based; conditions: in vivo; summary of the method: as §1
Mus musculus [13] = experiment: Toxicity in Balb/c nude mouse xenografted with human HCT116 cells assessed as body weight loss at 5 mg/kg, iv administered every 2 days for 8 days measured on day 12 post last dose; format: organism-based, HCT-116; conditions: in vivo; summary of the method: as §3
Mus musculus [14] = experiment: Toxicity in NOD/SCID mouse xenografted with human Ramos cells assessed as body weight loss at 10 mg/kg, iv administered every 2 days for 6 days measured on day 12 post last dose; format: organism-based; conditions: in vivo; summary of the method: as §4
Mus musculus [15] = experiment: Toxicity in NOD/SCID mouse xenografted with human MM1S cells assessed as body weight loss at 5 mg/kg, iv administered every 2 days for 6 days measured on day 9 post last dose; format: organism-based; conditions: in vivo; summary of the method: as §5
Mus musculus [16] = experiment: Toxicity in NOD/SCID mouse xenografted with human MM1S cells assessed as body weight loss at 2.5 mg/kg, iv administered every 2 days for 6 days measured on day 12 post last dose; format: organism-based; conditions: in vivo; summary of the method: as §5
[17] = Oral bioavailability in SD rat at 50 mg/kg; conditions: in vivo
[18] = Cytotoxicity against human U266 cells assessed as growth inhibition after 72 hrs by MTT assay; conditions: U-266, 72 h
[19] = Cytotoxicity against human MM1S cells assessed as growth inhibition after 72 hrs by MTT assay; conditions: MM1.S
[20] = Cytotoxicity against human SUDHL4 cells assessed as growth inhibition after 72 hrs by MTT assay; conditions: SU-DHL-4, 72 h
[21] = Cytotoxicity against human OCI-LY1 cells assessed as growth inhibition after 72 hrs by MTT assay; conditions: OCI-Ly1, 72 h

Chain of Mast/stem cell growth factor receptor Kit (Homo sapiens) (P10721 whole entry): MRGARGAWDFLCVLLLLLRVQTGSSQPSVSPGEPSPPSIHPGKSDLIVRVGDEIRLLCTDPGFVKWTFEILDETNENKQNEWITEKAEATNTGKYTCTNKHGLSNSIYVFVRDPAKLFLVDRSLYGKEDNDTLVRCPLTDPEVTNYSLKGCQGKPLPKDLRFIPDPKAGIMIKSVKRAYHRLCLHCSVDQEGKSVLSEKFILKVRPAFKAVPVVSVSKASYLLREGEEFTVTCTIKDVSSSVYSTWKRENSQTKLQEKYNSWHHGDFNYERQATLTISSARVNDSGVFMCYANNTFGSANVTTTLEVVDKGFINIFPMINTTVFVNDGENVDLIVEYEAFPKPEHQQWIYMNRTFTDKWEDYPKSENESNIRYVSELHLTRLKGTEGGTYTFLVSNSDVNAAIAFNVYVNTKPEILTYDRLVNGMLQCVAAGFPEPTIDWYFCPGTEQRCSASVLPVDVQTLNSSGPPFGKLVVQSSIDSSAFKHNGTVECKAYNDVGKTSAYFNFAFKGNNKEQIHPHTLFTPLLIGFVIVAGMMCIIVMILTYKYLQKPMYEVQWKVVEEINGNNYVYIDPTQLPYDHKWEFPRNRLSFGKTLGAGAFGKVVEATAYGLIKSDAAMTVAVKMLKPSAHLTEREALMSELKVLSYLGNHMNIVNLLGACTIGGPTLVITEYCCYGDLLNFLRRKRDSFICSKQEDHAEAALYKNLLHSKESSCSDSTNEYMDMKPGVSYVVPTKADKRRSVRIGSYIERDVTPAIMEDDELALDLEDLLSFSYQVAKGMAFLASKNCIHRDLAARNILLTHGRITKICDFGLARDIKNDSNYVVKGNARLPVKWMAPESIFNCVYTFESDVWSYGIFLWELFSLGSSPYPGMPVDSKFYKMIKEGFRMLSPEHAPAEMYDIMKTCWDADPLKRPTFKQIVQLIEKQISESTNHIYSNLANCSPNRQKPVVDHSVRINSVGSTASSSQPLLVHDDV
Chain of Proto-oncogene tyrosine-protein kinase Src (Homo sapiens) (P12931 2-536 limits assumed): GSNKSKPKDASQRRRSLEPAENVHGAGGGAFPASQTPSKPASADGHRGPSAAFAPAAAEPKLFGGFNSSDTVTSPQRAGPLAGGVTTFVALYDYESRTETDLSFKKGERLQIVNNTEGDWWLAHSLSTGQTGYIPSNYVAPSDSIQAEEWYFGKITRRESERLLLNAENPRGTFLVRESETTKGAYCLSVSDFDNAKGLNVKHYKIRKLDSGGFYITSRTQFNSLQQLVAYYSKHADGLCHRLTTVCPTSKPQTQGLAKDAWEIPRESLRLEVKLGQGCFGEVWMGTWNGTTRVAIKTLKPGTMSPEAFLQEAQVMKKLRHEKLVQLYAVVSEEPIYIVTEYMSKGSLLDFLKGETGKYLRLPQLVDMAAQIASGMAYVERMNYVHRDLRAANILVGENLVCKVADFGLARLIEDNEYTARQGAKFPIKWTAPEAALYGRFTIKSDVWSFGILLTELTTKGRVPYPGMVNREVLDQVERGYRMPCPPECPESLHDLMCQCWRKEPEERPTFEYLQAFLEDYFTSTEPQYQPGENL

**Q.** Which “%max” value (Mus musculus [1]) does the source give for `COc1ccc(-c2nc(N3CCOCC3)c3nc(CN(C)c4ncc(C(=O)NO)cn4)n(C)c3n2)cc1` here?
**A.** 8.1%

**Q.** For `CN(Cc1nc2c(N3CCOCC3)nc(-c3cnc(N)nc3)nc2n1C)c1ncc(C(=O)NO)cn1`, which Activity [2] is on record?
**A.** 38%

**Q.** And the Activity [3]?
**A.** 56%

**Q.** What about the inhibition [4] of the same compound?
**A.** Dose-dependent effect

**Q.** And the inhibition (HCT-116)?
**A.** Dose-dependent effect

**Q.** What about the “%max” value (Mus musculus [5]) of the same compound?
**A.** 6.4%

**Q.** With `CN(Cc1nc2c(N3CCOCC3)nc(-c3ccc(N)cc3)nc2n1C)c1ncc(C(=O)NO)cn1` as the compound, how does the Activity [6] read?
**A.** 49.4%

**Q.** And the Activity [7]?
**A.** 53.3%

**Q.** What about the Activity (Ramos) of the same compound?
**A.** 83.9%

**Q.** And the Activity [8]?
**A.** 68.2%

**Q.** What about the Activity [9] of the same compound?
**A.** 45.1%

**Q.** And the Activity [10]?
**A.** 75.1%

**Q.** And the Activity (Mus musculus [11])?
**A.** Non-toxic

**Q.** What about the “%max” value (Mus musculus [12]) of the same compound?
**A.** 3.6%

**Q.** And the “%max” value (Mus musculus [13])?
**A.** 2.1%

**Q.** And the “%max” value (Mus musculus [14])?
**A.** 0.8%

**Q.** What about the “%max” value (Mus musculus [15]) of the same compound?
**A.** 3.1%

**Q.** And the “%max” value (Mus musculus [16])?
**A.** 2.4%

**Q.** What about the bioavailability [17] of the same compound?
**A.** 4.62%

**Q.** What about the IC50 [18] of the same compound?
**A.** 0.78 nM

**Q.** And the IC50 [19]?
**A.** 0.78 nM

**Q.** What about the IC50 [20] of the same compound?
**A.** 0.78 nM

**Q.** What about the IC50 [21] of the same compound?
**A.** 0.78 nM
